In ChEMBL document CHEMBL4622992, “New Polyaminoisoprenyl Antibiotics Enhancers against Two Multidrug-Resistant Gram-Negative Bacteria from Enterobacter and Salmonella Species” (J Med Chem, 2020):
≈ marks a conversion by molar mass, not a printed value. Calls of active or inactive are those of the source. The rule behind the calls is not given here. Where a SMILES comes first, the peptide text is derived from it. Bridges are numbered along the chain shown (N, C = ends). [ ]: non-standard residue; d: D form. The star is where a group is joined. X1 = CC[C@H](C)CCCCC(=O)*; βNA = c1ccc2cc(N*)ccc2c1; Dab = NCC[C@H](N)C(=O)O

Tests used:
Salmonella typhimurium [1] = assay: Potentiation of nalidixic acid-induced antibacterial activity against Salmonella enterica subsp. enterica serovar Typhimurium BN10055 assessed as ratio of the nalidixic acid alone MIC to […] in presence of MIC/4 level of compound incubated for 18 hrs; format: functional
Procedure, shortened: (§1)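 Broth microdilution in MH broth, 10^5 CFU inoculum, two-fold antibiotic dilutions, with or without compound at MIC/4. MIC is the lowest concentration with no visible growth after 18 h at 37°C. Gain is antibiotic MIC alone divided by MIC with compound. MICs repeated in at least three independent experiments; up to 5% DMSO.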

Klebsiella aerogenes [2] = assay: Potentiation of nalidixic acid-induced antibacterial activity against Enterobacter aerogenes Ea289 assessed as ratio of the nalidixic acid alone MIC to nalidixic acid MIC in presence of MIC/4 level of compound incubated for 18 hrs
Salmonella typhimurium [3] = assay: Antibacterial activity against Salmonella enterica subsp. enterica serovar Typhimurium BN10055 assessed as inhibition of bacterial growth incubated for 18 hrs; format: organism-based
Procedure, shortened: (§2)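 Broth microdilution per CA-SFM in MH broth; inoculum 10⁵ CFU in 200 µL with two-fold serial dilutions; compounds dissolved in DMSO, up to 5% DMSO on bacteria. MIC = lowest concentration with no visible growth after 18 h at 37°C. Repeated at least three times independently.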

Klebsiella aerogenes [4] = assay: Potentiation of chloramphenicol-induced antibacterial activity against Enterobacter aerogenes Ea289 assessed as ratio of the chloramphenicol alone MIC to […] in presence of MIC/4 level of compound incubated for 18 hrs; format: functional; procedure, shortened: as §1
Klebsiella aerogenes [5] = assay: Antibacterial activity against Enterobacter aerogenes Ea289 assessed as inhibition of bacterial growth incubated for 18 hrs; format: organism-based; procedure, shortened: as §2
Salmonella typhimurium [6] = assay: Potentiation of chloramphenicol-induced antibacterial activity against Salmonella enterica subsp. enterica serovar Typhimurium BN10055 assessed as ratio of the chloramphenicol alone MIC to […] in presence of MIC/4 level of compound incubated for 18 hrs; format: functional; procedure, shortened: as §1
Klebsiella aerogenes [7] = assay: Potentiation of chloramphenicol-induced antibacterial activity against Enterobacter aerogenes Ea289 assessed as efficiency index by measuring sum of gain factor for each test compound reported for chloramphenicol/nalidixic acid/doxycycline/erythromycin and divided by concentration of test compound; format: functional; conditions: pooled result: one value given for 2 cell lines, strains, targets or settings
Procedure, shortened: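 Gain factors (antibiotic MIC alone / MIC with compound at MIC/4; broth dilution, 18 h, 37°C) for erythromycin, doxycycline, nalidixic acid and chloramphenicol are summed, then divided by the compound concentration used in the assay.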

[8] = Toxicity in CHO cells assessed as reduction in cell viability incubated for 24 hrs by WST1 assay; format: cell-based; conditions: Chinese hamster (Cricetulus griseus)
Procedure, shortened: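 CHO-K1 cells in McCoy's 5A with 10% FCS, exposed in triplicate to 30–1200 μM compound for 24 h at 37°C. After PBS washes, 30 min in medium with 10% WST-1; absorbance at 450 nm. IC50 is the concentration giving 50% loss of viable cells.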

[9] = Toxicity index, ratio of IC50 for toxicity in CHO cells to concentration of test compound causing at least 8 times decrease of MIC of almost 3 antibiotics (chloramphenicol/nalidixic acid/doxycycline/erythromycin ) against Enterobacter aerogenes Ea289; format: cell-based; conditions: hamster, pooled result: one value given for 2 cell lines, strains, targets or settings
Klebsiella aerogenes [10] = assay: Induction of cell transmembrane potential disruption in Enterobacter aerogenes Ea289 assessed as membrane potential by measuring fluorescence level at 100 uM by [DiSC3(5)] based assay (reference value: 0.2%)
Klebsiella aerogenes [11] = assay: Induction of outer cell membrane permeabilization in Enterobacter aerogenes Ea289 assessed as induction of nitrocefin hydrolysis at 100 uM incubated for 15 mins; format: organism-based
Procedure, shortened: (§3)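 Cells at OD600 0.25 in phosphate buffer (20 mM K2HPO4, 1 mM MgCl2, pH 7.0) with 5 μM CCCP, mixed with nitrocefin 50 μg/mL, then compound at 100 μM. Periplasmic β-lactamase hydrolysis followed by absorbance at 490 nm every 30 s at 37°C.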

Klebsiella aerogenes [12] = assay: Potentiation of doxycycline-induced antibacterial activity against Enterobacter aerogenes Ea289 assessed as ratio of the doxycycline alone MIC to doxycycline MIC in presence of MIC/4 level of compound incubated for 18 hrs; format: functional; procedure, shortened: as §1
Salmonella typhimurium [13] = assay: Potentiation of doxycycline-induced antibacterial activity against Salmonella enterica subsp. enterica serovar Typhimurium BN10055 assessed as ratio of the doxycycline alone MIC to doxycycline MIC in presence of MIC/4 level of compound incubated for 18 hrs; format: functional; procedure, shortened: as §1
Salmonella typhimurium [14] = assay: Potentiation of erythromycin-induced antibacterial activity against Salmonella enterica subsp. enterica serovar Typhimurium BN10055 assessed as ratio of the erythromycin alone MIC to erythromycin MIC in presence of MIC/4 level of compound incubated for 18 hrs; format: functional; procedure, shortened: as §1
Klebsiella aerogenes [15] = assay: Potentiation of erythromycin-induced antibacterial activity against Enterobacter aerogenes Ea289 assessed as ratio of the erythromycin alone MIC to erythromycin MIC in presence of MIC/4 level of compound incubated for 18 hrs
Klebsiella aerogenes [16] = assay: Induction of outer cell membrane permeabilization in Enterobacter aerogenes Ea289 assessed as induction of nitrocefin hydrolysis at 100 uM measured during initial 200 secs; format: organism-based; procedure, shortened: as §3
Salmonella typhimurium [17] = assay: Potentiation of doxycycline-induced antibacterial activity against Salmonella typhimurium assessed as mouse survival rate at 0.5 mg/kg, ip co-treated with 64 mg/kg for doxycycline (reference value: 0%); format: functional, Salmonella enterica subsp. enterica serovar Typhimurium
Procedure, shortened: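 Female BALB/cByJ mice, 5-6 weeks, anaesthetized with sevoflurane, infected ip with 200 µL of S. Typhimurium at 10² CFU/mL. Daily dosing with saline, doxycycline 64 mg/kg alone, or doxycycline 64 mg/kg plus 0.5 mg/kg compound. Mice weighed daily; sacrificed at day 1 (n=3), 3 (n=3) or 7 (n=6).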

[18] = Toxicity in BALB/cByJ mouse assessed as effect on mouse survival at 50 uM, ip measured after 48 hrs; format: organism-based; conditions: in vivo
Klebsiella aerogenes [19] = assay: Induction of outer cell membrane permeabilization in Enterobacter aerogenes Ea289 assessed as induction of H33342 dye penetration at 100 uM; format: organism-based
Klebsiella aerogenes [20] = assay: Inhibition of AcrAB-TolC in Enterobacter aerogenes Ea289 assessed as retention of 1,2'diNA dye within bacterial membranes at 100 uM relative to control; parameters: scale not given: the % may be the effect or the level left
Procedure, shortened: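 Stationary-phase cells at OD600 0.25 in potassium phosphate buffer pH 7.0 with CCCP 5 µM, loaded overnight with 1,2'-diNA 32 µM at 37°C, washed, compound added at 100 µM. Glucose 50 mM added at 300 s to energize efflux. Fluorescence (ex 370/em 420 nm) read every 30 s at 37°C; PAβN 100 µM as reference.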

[21] = Toxicity in BALB/cByJ mouse assessed as induction of toxic signs at 50 uM, ip measured after 48 hrs; format: organism-based; conditions: in vivo
Klebsiella aerogenes [22] = assay: Antibacterial activity against Enterobacter aerogenes Ea289 containing deltaacrB mutant assessed as inhibition of bacterial growth incubated for 18 hrs; format: organism-based; procedure, shortened: as §2
Salmonella typhimurium [23] = assay: Antibacterial activity against Salmonella enterica subsp. enterica serovar Typhimurium BN10055 containing deltaacrB mutant assessed as inhibition of bacterial growth incubated for 18 hrs; format: organism-based; procedure, shortened: as §2

Structure (SMILES)	Ratio (Salmonella typhimurium [1])	Ratio (Klebsiella aerogenes [2])	Ratio (Klebsiella aerogenes [4])	Ratio (Salmonella typhimurium [6])	Activity_index (Klebsiella aerogenes [7])	IC50 at 24 h [8]	selectivity ratio [9]	Ratio (Klebsiella aerogenes [12])	Ratio (Salmonella typhimurium [13])	Ratio (Salmonella typhimurium [14])	Ratio (Klebsiella aerogenes [15])	other results
CC(C)=CCCC(C)=CCNCCNCCNCCN	16	2	8	4	0	> 150 µM	0.06	–	–	–	–	MIC (Salmonella typhimurium [3]): > 500 µM; MIC (Klebsiella aerogenes [5]): > 500 µM
CC[C@H](C)CCCCC(=O)N[C@@H](CCN)C(=O)N[C@H](C(=O)N[C@@H](CCN)C(=O)N[C@H]1CCNC(=O)[C@H]([C@@H](C)O)NC(=O)[C@H](CCN)NC(=O)[C@H](CCN)NC(=O)[C@H](CC(C)C)NC(=O)[C@@H](Cc2ccccc2)NC(=O)[C@H](CCN)NC1=O)[C@@H](C)O (X1-[Dab]T[Dab][Dab][Dab][dF]L[Dab][Dab]T; lactam 4-C)	–	–	–	–	–	–	–	–	–	–	–	Activity (Klebsiella aerogenes [10]): 14%
CC(C)=CCCC(C)=CCNCCCN(CCCN)CCCN	128	8	8	16	3.65	127 µM	16.2	32	16	4	16	Activity (Klebsiella aerogenes [11]): Active; Activity (Klebsiella aerogenes [16]): inactive; Survival (Salmonella typhimurium [17]): 43%; Activity [18]: Non-Toxic; Activity (Klebsiella aerogenes [19]): Active; Activity (Klebsiella aerogenes [20]): 68%; Activity (Klebsiella aerogenes [10]): 1%; Activity [21]: Non-Toxic
CC(C)=CCCC(C)=CCNCCCNCCCCNCCCN	64	16	8	16	0.57	> 150 µM	4.8	16	16	2	4	–
CC(C)=CCC/C(C)=C\CCC(C)=CCNCCCNCCCN	64	8	8	8	3.58	30.2 µM	3.86	32	32	8	64	–
CC(C)=CCC/C(C)=C\CCC(C)=CCNCCNCCNCCNCCNCCN	32	8	4	8	2.88	41.7 µM	10.7	16	16	2	4	MIC (Klebsiella aerogenes [22]): 7.8 µM (≈ 3.41 µg/mL)
CC(C)=CCCC(C)=CCNCCNCCNCCNCCNCCN	16	4	8	8	0	> 150 µM	0.06	2	4	–	1	MIC (Salmonella typhimurium [3]): > 500 µM; MIC (Klebsiella aerogenes [5]): > 500 µM
N=C(N)NCCC[C@H](NC(=O)[C@@H](N)Cc1ccccc1)C(=O)Nc1ccc2ccccc2c1 [PABETAN] (H-Phe-Arg-βNA)	64	8	16	8	–	–	–	16	16	8	8	Activity (Klebsiella aerogenes [20]): 25%
CC(C)=CCC/C(C)=C\CCC(C)=CCNCCCN(CCCN)CCCN	128	16	32	16	3.54	> 150 µM	19.2	16	8	1	4	–
CC(C)=CCC/C(C)=C\CCC(C)=CCNCCCCCCCCCCCCN	8	1	2	4	–	25.3 µM	–	2	8	2	1	MIC (Salmonella typhimurium [23]): 3.9 µM (≈ 1.58 µg/mL); MIC (Klebsiella aerogenes [22]): 7.8 µM (≈ 3.16 µg/mL)
